# Compounds with a hit are over-represented: about 2.6% of the library has one in this group of screens.
# EP2 mod: EP2 receptor modulators, cAMP readout, primary screen, cell-based, HTRF cAMP, PGE2 stimulation | EP2-expressing cells, cAMP HTRF FRET, PGE2 co-stimulation | induction, % at 25 µM | AID 940, 2007 | Prostaglandin E2 receptor EP2 subtype (Homo sapiens), P43116 | 260,000 compounds, 0.83% hits;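 active means compounds whose cAMP rise, as percent of the full-agonist control response, exceeds 60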;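 further: rat C6 glioma line stably carrying human EP2 under a CMV promoter; the protocol text gives 20 µM as final concentration; 100% = response of wells given 1 µM PGE2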
# Target sequence (P43116 whole entry, looked up): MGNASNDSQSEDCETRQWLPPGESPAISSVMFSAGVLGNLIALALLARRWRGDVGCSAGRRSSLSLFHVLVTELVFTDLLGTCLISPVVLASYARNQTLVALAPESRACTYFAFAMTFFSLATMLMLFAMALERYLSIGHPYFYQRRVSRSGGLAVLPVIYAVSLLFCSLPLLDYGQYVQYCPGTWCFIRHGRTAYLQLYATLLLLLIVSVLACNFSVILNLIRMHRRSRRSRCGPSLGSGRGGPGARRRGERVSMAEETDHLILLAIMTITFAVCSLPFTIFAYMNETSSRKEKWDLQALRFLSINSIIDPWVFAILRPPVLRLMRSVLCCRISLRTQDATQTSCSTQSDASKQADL
# T cell HTS: modulators of CD8 T cell-vesicle binding, primary screen, mouse 2C CD8+ T cells, flow cytometry; 330,000 compounds, 0.068% hits; 2C CD8+ T cell-vesicle binding; hits give low values; AID 2052, 2009; response (vesicle binding), % at 7 µM;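 active means response, share of CD8 T cells binding vesicles, and their 90th percentile fluorescence all below set limits, cut at about 80% in these data, passing the limit was not always enough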;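 further: values below 100% mean blocked vesicle binding to the CD8+ T cells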
#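 material = purified 2C TCR transgenic mouse naive CD8+ T cells | controls = Unloaded micro-vesicles (low), QL9 vesicles with 0.7% DMSO (high) | detection = cytometric PE anti-B7-1 and Alexa647 anti-CD8 signals after 1% paraformaldehyde fixation | incubation = binding step 1.5 h, 37 °C, antibody labelling 20 min, ice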
# MC4R ag barr: MC4R agonists recruiting beta-arrestin, primary screen, cell-based, luminescence, agonist arm of biased-ligand search; AID 540308, 2011; U2OS MC4R beta-arrestin complementation; percent of melanotan II response, DMSO zero; Melanocortin receptor 4 (Homo sapiens), P32245; 360,000 compounds, 0.98% hits; activation, % at 8.9 µM;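 active means activation above a per-plate cutoff, the mean activation of sample wells on that plate plus 3 SD, cut at about 8% in these data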
# Target sequence (P32245 whole entry, looked up): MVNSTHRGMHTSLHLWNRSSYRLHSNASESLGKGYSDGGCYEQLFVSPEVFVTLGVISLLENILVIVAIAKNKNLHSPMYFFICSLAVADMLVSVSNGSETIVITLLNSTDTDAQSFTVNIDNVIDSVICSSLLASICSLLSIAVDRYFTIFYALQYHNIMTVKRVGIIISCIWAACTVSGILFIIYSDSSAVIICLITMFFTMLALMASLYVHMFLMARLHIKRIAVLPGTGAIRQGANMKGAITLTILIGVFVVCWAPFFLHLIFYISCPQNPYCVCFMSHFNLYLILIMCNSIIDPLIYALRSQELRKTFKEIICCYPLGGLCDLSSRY
# PGE2 EP2 inh: human EP2 receptor antagonists, primary screen, TR-FRET cAMP, C6 glioma cells; C6 glioma cells expressing human EP2; cells stimulated with saturating PGE2; inhibition, % at 25 µM; 260,000 compounds, 0.52% hits; AID 1422, 2008;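 active means percent inhibition above 40 after rounding to a whole number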;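 further: rat C6 glioma host cells with rolipram phosphodiesterase inhibitor present; the protocol text gives 20 µM as final concentration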
# MC4R antagonist: MC4R antagonists of cAMP signaling, primary screen, cell-based, TR-FRET, antagonist arm of biased-ligand search | MC4R-expressing cells, MTII-stimulated cAMP, LANCE TR-FRET | inhibition, % at 6.5 µM | AID 540295, 2011 | Melanocortin receptor 4 (Homo sapiens), P32245 | 360,000 compounds, 0.48% hits;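 active means inhibition above its plate's cutoff, the mean of tested wells on that plate plus 3 SD, cut at about 29% in these data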;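 further: 0% = Melanotan II alone and 100% = Melanotan II plus saturating MCL0020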
#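 Test system: U2OS cells stably expressing human melanocortin 4 receptor (MC4R); also added: Melanotan II challenge; compound: 6.5 µM single dose; timing: 30-min compound preincubation, 1-h Melanotan II challenge, 1-h detection, room temperature; signal: Eu-cAMP/anti-cAMP TR-FRET, emission 671 nm; repeats: one well per compound, no replicates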
# Granule exo inh: LAMP-1 surface exposure blockers, TALL-104 cells – cell-based, flow cytometry, MLPCN library, primary screen | inhibition, % at 10 µM | 360,000 compounds, 0.66% hits | AID 651702, 2012 | TALL-104 LAMP-1 surface exposure; cells stimulated with thapsigargin and PMA;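 active means inhibition above about 55%, limit read from the data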
# U2OS cAMP counter: nonselective cAMP signaling inhibitors, parental cells, counter-screen for MC4R biased antagonist project, cell-based, TR-FRET, U2OS, forskolin, triplicate; shares compounds with MC4R antagonist; LANCE TR-FRET; inhibition, % at 6.5 µM; 1,600 compounds, 26% hits;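 active means mean inhibition over triplicates above the low-control well mean plus 3 SD, set per campaign, cut at about 13% in these data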;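 further: signal is single emission at 671 nm which falls as cellular cAMP rises; 0% = forskolin-stimulated wells and 100% = buffer without forskolin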
# MC4R antag conf: MC4R cAMP antagonists, retest, confirmation, cell-based, TR-FRET; shares compounds with MC4R antagonist; MC4R-expressing cells, MTII-stimulated cAMP; inhibition, % at 6.5 µM; 1,600 compounds, 27% hits; in the data active means inhibition above about 29%;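 further: 0% = agonist stimulated wells alone and 100% = agonist stimulated wells plus saturating reference antagonist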
# MC4R barr ag: MC4R beta-arrestin agonists, retest, confirmation, cell-based, luminescence, U2OS. shares compounds with MC4R ag barr. U2OS MC4R beta-arrestin recruitment; scaled DMSO 0%, Melanotan II 100%. activation, % at 8.9 µM. 2,400 compounds, 31% hits;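 active means mean activation across replicates above the hit cutoff set in the earlier primary screen, cut at about 8% in these data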
# MOR-DOR barr ag: agonists of MOR-DOR heterodimerization, counter-screen for MC4R biased agonist project, cell-based, luminescence; shares compounds with MC4R ag barr; 2,400 compounds, 5.8% hits; U2OS PathHunter beta-arrestin, beta-gal luminescence; percent of deltorphin B response, DMSO zero; AID 602194, 2012; activation, % at 9.2 µM;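 active means mean activation across replicates exceeds the hit threshold derived in the earlier primary screen, cut at about 18% in these data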;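 further: 100% = deltorphin B at 0.9 µM final and 0% = DMSO alone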
# Exocytosis CP01: inhibitors of lytic granule exocytosis, confirmation, TALL-104 cells, flow cytometry, Cherry Pick01; shares compounds with Granule exo inh; LAMP-1 externalization; stimulated with PMA plus thapsigargin; inhibition, % at 10 µM; 1,500 compounds, 11% hits; AID 651954, 2012; in the data active means inhibition above about 60%;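 further: 0% = stimulated vehicle wells and 100% = unstimulated wells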
# Numbers without * were called inactive; i = inactive; . = not tested or not shown; ! = repeats disagree.
SMILES,EP2 mod,T cell HTS,MC4R ag barr,PGE2 EP2 inh,MC4R antagonist,Granule exo inh,U2OS cAMP counter,MC4R antag conf,others
CSCc1ccc(C(=O)Nc2ccc(C(N)=O)cc2)cc1,-7,350,0,8,31*,2,-4,-12,
O=C(Oc1ccccc1-c1nnco1)c1ccccc1,11,510,-1,20,-7,-2,.,.,
COC(=O)c1c(NC(=O)/C=C/C(=O)O)sc(C)c1-c1ccc(C(C)C)cc1,-18,356,0,10,33*,1,1,-10,
Cc1cc(Br)cc(Br)c1OCC(=O)NNC(=O)CCC(=O)NCc1ccccc1,.,424,1,.,12,0,.,.,
Cc1cc2occ(CC(=O)Nc3nnc(C4CC4)s3)c2cc1C,15,363,-1,9,5,-1,.,.,
Cc1sc2nc(CN(C(=O)c3cccs3)C3CCCC3)[nH]c(=O)c2c1C,43,121,0,18,9,-4,.,.,
Cc1cc(NC(=O)CSc2nnc3ccc(-c4ccccc4)nn23)no1,.,.,-1,.,4,4,.,.,
O=C(Nc1ccc2c(c1)OCCO2)C(c1cc2ccccc2o1)N1CCN(c2ccc(C(F)(F)F)cn2)CC1 (stereo not drawn),.,.,.,.,.,-5,.,.,
COC(=O)c1sccc1NC(=S)Nc1ccc(F)cc1F,4,182,1,7,30*,60*,-1,-19,Exocytosis CP01=-4
O=C(Nc1cccc(-c2csc(Nc3cccc(C(F)(F)F)c3)n2)c1)c1ccccc1,5,252,2,1,42*,75*,2,16,Exocytosis CP01=-8
COCCCn1c(SCC(=O)Nc2cccc3ccccc23)nc2sc3c(c2c1=O)CCC3,27,.,.,5,.,.,.,.,
CCOC(=O)c1c(-c2ccc(C)o2)csc1NC(=O)COC(=O)c1cccs1,19,174,-1,9,31*,97*,4,15,Exocytosis CP01=-4
COc1cccc(C(=O)C(C#N)=C(SC)SC)c1,-33,i,24*,10,42*,70*,10,23,MC4R barr ag=14*;MOR-DOR barr ag=19*
N#Cc1cccc2c1-c1ccccc1/C2=N/NC(N)=O,.,169,0,.,-9,2,.,.,
Cc1sc(N)nc1C12CC3CC(CC(C3)C1)C2,12,291,1,10,-5,-4,.,.,
Cc1noc(C)c1COC(=O)c1cnc(Cl)c(Cl)c1,15,606,-3,7,30*,-1,13,33*,
CCNC(=S)N/N=C/c1c(C)nn(-c2cccc(Cl)c2)c1Cl,18,321,21*,7,9,-10,.,.,MC4R barr ag=2;MOR-DOR barr ag=9
CCOC(=O)CNC(=S)N(CCCN1CCCCCC1)Cc1cccs1,8,i,0,2,34*,0,1,0,
COC(=O)CNC(c1ccccc1)c1cc(Br)ccc1NC(=O)CCN1CCOCC1 (stereo not drawn),10,341,2,14,29*,78*,6,-5,Exocytosis CP01=-5
COc1ccc(/C=C/C(=O)Nc2cc(C)nn2-c2nc3ccccc3[nH]2)cc1,8,233,0,8,7,-1,.,.,
CCCC1=NN2C(=N)/C(=C\c3cc(C)n(-c4cc(C)cc(C)c4)c3C)C(=O)N=C2S1,-19,174,2,11,30*,1,-1,-20,
Cc1ccc(OCC(=O)NC(=S)Nc2ccc3c4c(cccc24)CC3)cc1,62*,296,13*,20,39*,-3,7,14,MC4R barr ag=12*;MOR-DOR barr ag=3
COc1ccc(C(=O)Nc2ccc(S(=O)(=O)Nc3nccc(C)n3)cc2)cc1,.,281,-2,.,9,-6,.,.,
OC(CNC1CCCCCC1)COc1cccc2ccccc12 (stereo not drawn),.,177,0,.,2,-4,.,.,
CCc1nc(N2CCCCC2C(=O)O)c2oc3ccccc3c2n1 (stereo not drawn),-16,254,-1,6,9,-3,.,.,
SMILES,EP2 mod,T cell HTS,MC4R ag barr,PGE2 EP2 inh,MC4R antagonist,Granule exo inh,U2OS cAMP counter,MC4R antag conf,others
O=C(Nc1nc2cc3c(cc2s1)OCO3)c1cccc(N2C(=O)CCC2=O)c1,-48,289,2,14,9,-1,.,.,
O=C1c2cc([N+](=O)[O-])ccc2-c2cc(Br)c(N=C(NO)C(F)(F)F)cc21,.,.,14*,.,35*,8,-3,-4,MC4R barr ag=13*;MOR-DOR barr ag=6
CC(C)c1ccc(NC(=S)NCc2ccc3c(c2)OCO3)cc1,-47,i,12*,12,9,-3,.,.,MC4R barr ag=1;MOR-DOR barr ag=6
CCOc1ccc(CC(=O)Nc2c(C(N)=O)oc3ccc(Br)cc23)cc1OCC,-2,376,3,17,15,-4,.,.,
O=C(O)c1c2ccccc2cc2ccccc12,10,.,.,12,.,.,.,.,
COC(=O)C(Cc1ccc(O)cc1)NC(=O)C1CCN(S(=O)(=O)c2ccc(C)cc2)CC1 (stereo not drawn),.,253,-1,.,30*,-6,18*,31*,

# Assay outcomes: PubChem, several laboratories
